# SUMO HTRF inh = SUMOylation inhibition; HTRF SUMOylation assay, SAE1/SAE2 + UBC9, in vitro; inhibition, % at 35 µM; actives 0.36% (n = 290,000); in the data active = inhibition above about 50%, passing the limit was not always enough
# p47phox inh = p47phox (human) inhibition; p47phox/p22phox peptide binding, fluorescence polarization, 2 h; AID 1274; inhibition, % at 24.7 µM; P14598; actives 0.53% (n = 220,000)
# Target sequence (P14598 whole entry, looked up): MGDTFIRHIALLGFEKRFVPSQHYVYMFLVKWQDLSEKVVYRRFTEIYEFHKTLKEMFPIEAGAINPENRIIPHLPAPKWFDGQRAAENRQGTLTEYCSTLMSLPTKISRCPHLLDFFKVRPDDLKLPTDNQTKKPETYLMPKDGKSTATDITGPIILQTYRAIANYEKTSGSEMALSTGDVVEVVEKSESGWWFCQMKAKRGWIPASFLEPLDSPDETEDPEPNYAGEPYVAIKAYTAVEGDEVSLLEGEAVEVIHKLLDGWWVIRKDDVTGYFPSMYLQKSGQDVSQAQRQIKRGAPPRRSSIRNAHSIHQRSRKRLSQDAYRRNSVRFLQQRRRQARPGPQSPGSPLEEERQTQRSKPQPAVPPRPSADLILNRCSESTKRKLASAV
# 14-3-3 Bad PPI = disrupts binding of bovine 14-3-3 zeta to phospho-Bad peptide; P63103; TR-FRET 14-3-3zeta/Dy647-pBad peptide displacement, 1 h; inhibition, % at 21.7 µM; actives 0.71% (n = 220,000);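 active = inhibition above about 70%, limit read from the data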
# Target sequence (P63103 whole entry, looked up): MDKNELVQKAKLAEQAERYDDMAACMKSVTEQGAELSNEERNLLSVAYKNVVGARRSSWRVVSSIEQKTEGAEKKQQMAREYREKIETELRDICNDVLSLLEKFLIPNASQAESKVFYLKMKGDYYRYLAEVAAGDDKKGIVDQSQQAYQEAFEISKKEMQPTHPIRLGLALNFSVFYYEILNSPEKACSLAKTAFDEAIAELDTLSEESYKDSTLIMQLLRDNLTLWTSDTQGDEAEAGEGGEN
# p97 ATPase inh = inhibitors of human p97 ATPase | actives 0.42% (n = 220,000) | AID 1481 | P55072 | recombinant p97 ATPase, Kinase-Glo ATP luminescence, 3 h | inhibition, % at 8 µM; in the data active = inhibition above about 15%
# Tb MetRS inh = blocks T. brucei methionyl-tRNA synthetase activity. AID 624268. purified T. brucei MetRS, ATP depletion, Kinase-Glo luminescence. inhibition, % at 11.9 µM. actives 0.4% (n = 360,000);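 active = inhibition above a per-plate cutoff of the control wells' mean inhibition plus 3 SD, cut at about 5.5% in these data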
#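 Material – parasite MetRS enzyme · Medium – HEPES-MgCl2-KCl buffer plus DTT, spermine, BSA, pyrophosphatase · Reagent – ATP, methionine and E. coli bulk tRNA substrates · Times – 15 min enzyme-compound preincubation, 2 h reaction, 10 min detection, 25 °C · Measured by – luminescence of leftover ATP · Evaluation – percent inhibition relative to median high and low control wells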
# eIF4E-4G inh = blocks eIF4E binding to eIF4G; P63073+Q04637; inhibition, % at 21.7 µM; AID 782; actives 0.37% (n = 220,000); TR-FRET eIF4E-eIF4GI(517-606) binding, 2 h
# TbMetRS confirm = confirmation of Trypanosoma brucei MetRS inhibitors. shares compounds with Tb MetRS inh. T. brucei MetRS enzyme, luminescence (ATP depletion). inhibition, % at 11.9 µM. actives 93% (n = 1,400). AID 624412; in the data active = inhibition above about 7%
# Jurkat tox = Jurkat T cell cytotoxicity for MetRS hits | shares compounds with Tb MetRS inh | Jurkat cells viability, ATP luminescence | inhibition, % at 8.3 µM | actives 12% (n = 1,400) | AID 624413; in the data active = inhibition above about 15%
# TbMetRS FP orth = inhibits T. brucei methionyl tRNA synthetase in orthogonal FP test; shares compounds with Tb MetRS inh; purified T. brucei MetRS, fluorescence polarization; inhibition, % at 11.9 µM; actives 44% (n = 1,400); in the data active = inhibition above about 17%
# A number is an active result; n = inactive; x = not tested or not shown. This is a sample that favours compounds with a hit; in the whole collection about 1.6% have one here.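 Rule for the calls, unless noted: active = inhibition above about 30% (limit read from the data); inactive = the rest.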
SMILES,SUMO HTRF inh,p47phox inh,14-3-3 Bad PPI,p97 ATPase inh,Tb MetRS inh,eIF4E-4G inh,TbMetRS confirm,Jurkat tox,TbMetRS FP orth
COc1ccc(Nc2cc(C(=O)NCCCN3CCOCC3)c3ccccc3n2)cc1OC,n,n,n,n,n,n,x,x,x
CCOC(=O)c1c(-c2ccc(OC)cc2)oc2c1C(OC(C)=O)CCC2 (centres undefined),x,x,x,x,n,x,x,x,x
Cc1noc(NS(=O)(=O)c2ccc(NC(=O)CCCOc3ccc(Cl)cc3Cl)cc2)c1C,n,n,n,n,7.6,n,14,n,n
Cc1[nH]nc(SCC(=O)NC2CCCCC2)c1[N+](=O)[O-],n,n,n,n,n,n,x,x,x
O=C(CSc1nc2ccccc2[nH]1)N1CCN(c2ccc(F)cc2)CC1,n,n,n,n,n,n,x,x,x
Cc1ccccc1OCCN1CCCC1,n,x,x,x,n,x,x,x,x
O=C(Nc1ccc(F)c(Cl)c1)C1CC(=O)n2c(nc3ccccc32)N1 (centres undefined),n,n,n,n,74,n,90,n,76
Clc1ccc(-c2nnc(SCc3nc4ccccc4[nH]3)o2)c(Cl)c1,n,n,n,n,77.6,n,101.0,n,90.2
c1ccc(Nc2ccnc(Nc3ccccc3)n2)cc1,n,n,n,n,10,n,24,n,n
O=C1CC(SCc2nc3ccccc3[nH]2)C(=O)N1c1ccc(Cl)cc1 (centres undefined),n,n,n,n,5.7,n,5.7,n,n
Nc1cc(Oc2ccc(Cl)cc2Cl)nc(N)n1,n,x,x,x,22,x,31,n,24
O=C(CNc1cc(S(=O)(=O)N2CCOCC2)ccc1N1CCCC1)Nc1ccc(Cl)cc1,x,x,x,x,47.9,x,65.4,n,35.3
O=C(Nc1ccc2c(c1)OCO2)C1Cc2c(-c3ccccc3Oc3ccccc3)ccnc2O1 (centres undefined),x,x,x,x,n,x,x,x,x
Cc1oc2c(c1C(=O)N1CCC(C)CC1)C(=O)c1ccccc1C2=O,n,n,n,n,x,n,x,x,x
Cc1ccc2nc(N/C(=N/S(=O)(=O)c3cccs3)c3ccccc3Cl)sc2c1,n,n,n,n,6.8,n,13,n,n
Cc1ccc(C(=O)N/C(=C/c2ccco2)C(=O)NCCc2c[nH]c3ccccc23)cc1,n,n,n,n,n,n,x,x,x
Nc1ccc(C2=Nc3cccc4cccc(c34)N2)cc1,n,n,n,n,n,n,x,x,x
Cc1cc(O)c(CN(C)C)c2c1C(=O)/C(=C/c1ccco1)O2,n,x,x,x,n,x,x,x,x
O=[N+]([O-])c1ccc(O)c(/C=N/Nc2nc3ccccc3[nH]2)c1,n,n,n,n,9.5,n,14,98,n
CN(C)C(=O)c1cc(C(=O)c2ccc(C(F)(F)F)cc2)c[nH]1,n,x,x,x,n,x,x,x,x
c1ccc(Cn2c3ccccc3c3nnc(SCCN4CCCCC4)nc32)cc1,n,n,n,n,n,n,x,x,x
Cc1ccc(NC(=O)CN2CCN(C(=O)c3ccco3)CC2)cc1S(=O)(=O)N(C)C,x,x,x,x,n,x,x,x,x
OCC1(Cc2ccccc2Cl)CCN(C/C=C/c2ccccc2)CC1,n,n,n,n,7.2,n,19,n,n
COc1ccc(CCC(=O)O)c(O)c1,n,n,n,x,n,n,x,x,x
O=C(C(=O)N1CC=C(c2ccccc2)CC1)c1c[nH]c2ccccc12,n,n,n,n,7.4,n,16.5,n,n
SMILES,SUMO HTRF inh,p47phox inh,14-3-3 Bad PPI,p97 ATPase inh,Tb MetRS inh,eIF4E-4G inh,TbMetRS confirm,Jurkat tox,TbMetRS FP orth
COc1ccc(COC(=O)CCNC(=O)c2ccc(Cl)cc2)cc1,x,x,x,x,7.0,x,28.4,n,n
C#CCOCCOCCOCCNc1nc(N2CCN(C(=O)[C@H]([C@@H](C)CC)n3cc([C@@H](N)Cc4ccc(O)cc4)nn3)CC2)nc(N2CCN(C(=O)[C@H](Cc3cc4ccccc4[nH]3)n3cc([C@@H](N)C(C)CC)nn3)CC2)n1 (some centres undefined),n,n,n,n,x,n,x,x,x
CCOC(=O)C1CCCN(Cc2c(F)cccc2Cl)C1 (centres undefined),n,n,n,n,n,n,x,x,x
O=C(CNc1cc(S(=O)(=O)N2CCOCC2)ccc1NCC1CCCO1)Nc1cccc(F)c1 (centres undefined),n,x,x,x,14.3,x,9.1,n,n
CC(=O)Nc1ccc(C(=O)OCC(=O)NC2CCCCCC2)cc1,x,x,x,x,n,x,x,x,x
COc1ccc(CNC(=O)CCC(=O)Nc2ccc(Cl)cc2)cc1,n,x,x,x,7.1,x,17.0,n,n
COC(=O)c1cc(-c2ccc(Br)cc2)n[nH]1,n,n,n,n,10.3,n,28.0,n,n
Cc1nn(-c2ccccc2)c(C)c1/C=N/Nc1nc2ccccc2[nH]1,n,n,n,n,8.0,n,14,n,n
Nc1c(C(=O)NCc2ccco2)c2nc3ccccc3nc2n1CCc1ccc(F)cc1,100,n,n,n,8.4,n,11,n,n
COc1cc(/C=N\NC(=O)c2ccc(-c3ccccc3)cc2)ccc1OCC(N)=O,n,x,x,x,n,x,x,x,x
Cc1nc2ccccc2c2oc(C(=O)N3CCc4ccccc4C3)cc12,n,n,n,n,8.7,n,8.9,n,n
COc1ccc(OCc2cc(C(=O)NCc3nc(C)cs3)no2)c(Cl)c1,n,x,x,x,6.2,x,29,n,21
Cc1cccc(CCNC(=O)CNS(=O)(=O)c2ccc3nc(C)sc3c2)c1,n,x,x,x,n,x,x,x,x
CCNC(=O)CCCOc1ccc(Cl)cc1Cl,n,n,n,n,6.3,n,14,n,n
Cc1ccccc1CN1CCN(C(=O)CC(C)C)CC1,n,x,x,x,n,x,x,x,x
O=C(NCc1ccco1)c1ccc2sc([C@H]3C[C@H](O)[C@@H](CO)O3)nc2c1,x,x,x,x,n,x,x,x,x
CC1(Cc2ccc(C(F)(F)F)o2)C(=O)Nc2cc(-c3ccc(F)cc3F)ccc21 (centres undefined),x,x,x,x,n,x,x,x,x
CCOc1ccc(C2C(C(=O)c3cccs3)=C(O)C(=O)N2CCCn2ccnc2)cc1 (centres undefined),n,x,x,n,x,x,x,x,x
O=C1CC(SCc2nc3ccccc3[nH]2)C(=O)N1c1ccc(F)c(Cl)c1 (centres undefined),n,n,n,n,28.8,n,21.4,n,n
Cc1ccc(CNC(=O)CSc2nnc3c(n2)[nH]c2ccccc23)cc1,n,x,x,x,16,x,69,n,45
O=C(Nc1ccc(Cl)c(Cl)c1)Nc1cc(S(=O)(=O)N2CCOCC2)ccc1N1CCCC1,n,n,n,n,8.0,n,15.8,n,n
Cc1ccc(/C=C2\SC(N3CCN(C(c4ccccc4)c4ccccc4)CC3)=NC2=O)o1,n,n,n,n,n,n,x,x,x
Cc1ccc(-n2sc3cc(F)ccc3c2=O)c(C)c1,x,x,x,x,n,x,x,x,x
